Results on 7 compounds are retold here after paper PMC4227885 (Science translational medicine, 2013).

The target of series [1] is human cytochrome bc1 (derived from HEK-293 cells) (Homo sapiens, UniProt P00156). The series can be described thus: Inhibition of human cytochrome bc1 activity. In kind it is biochemical.
Series [2] concerns P. berghei ookinete. The series can be described thus: In vitro ookinete assay. In kind it is cell-based. As to conditions: read-out: IC50 ookinete production.
For series [3], the system named is P. yoelii in CD1 Swiss mice. As to conditions: for ED90: P. yoelii, 4-day test, oral, PEG400 vehicle.
In series [4] the test system is P. falciparum. The series can be described thus: Immuno-deficient. The format is in vivo. The essentials:
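NOD-scid IL2Rγnull-type immunodeficient mice were engrafted with human erythrocytes and infected with P. falciparum. The test compound was given orally daily for 4 consecutive days as a non-optimized suspension, not in PEG400 (3 vehicle mice, 11 treated). Parasitemia was measured by FACS, with Giemsa smears at 48 h. Blood levels were followed over 23 h after the first dose. ED90 was taken at day 7 versus vehicle. AUCED90 was estimated graphically from AUC0→23h versus log10 day-7 parasitemia for each mouse.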

The nature of series [5]: Metabolic stability in liver microsomes. The format is in vitro ADME. As to conditions: in vitro incubation with liver microsomes, multiple species. A general note: Microsomes from liver hold many membrane-bound enzymes, among them those of drug oxidation.
The test system of series [6] is P. berghei oocyst formation in Anopheles stephensi mosquitoes. The series can be described thus: Oocyst formation after membrane feeding of drug-spiked infected blood. In kind it is in vivo. The essentials: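 Mouse blood infected with GFP-expressing P. berghei was mixed with the test compound and placed at once in membrane feeders at 39 °C. It was offered to about 75 overnight-starved mosquitoes. After 7 days, fluorescent oocysts on dissected midguts were counted by semi-automated image capture and analysis. DMSO was the negative control.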

The test system of series [7] is major cytochrome P450 enzymes. The series can be described thus: Cytochrome P450 inhibition. As to conditions: at concentrations needed for efficacy. The format is in vitro ADME.
For series [8], the system named is P. berghei infected ICR mice. The series can be described thus: Thompson test, blood stage efficacy. In kind it is in vivo.
The test system of series [9] is two rat cell lines. As to conditions: read-out: IC50 level, ATP levels; either of two rat cell lines, galactose medium.
In series [10] the test system is P. cynomolgi liver schizonts. The series can be described thus: In vitro liver stage assay in primary rhesus hepatocytes. In kind it is cell-based. As to conditions: read-out: IC50 liver schizonts, 6-day incubation.
Series [11] has as its system P. falciparum. The series can be described thus: In vitro parasite reduction ratio. In kind it is cell-based.
For series [12], the system named is P. vivax clinical isolates. The series can be described thus: Ex vivo susceptibility of clinical field isolates, modified WHO microtest. In kind it is cell-based, Plasmodium vivax. As to conditions: read-out: median EC50, Papua, Indonesia. The essentials: (§1)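 Isolates were taken from patients attending malaria clinics in southern Papua, Indonesia, and tested ex vivo by a modified WHO microtest. Median IC50 was reported separately for each species. Comparisons used the Wilcoxon rank sum test.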

The subject of series [13] is J774 mouse macrophages. The format is cell-based.
The target of series [14] is P. falciparum cytochrome bc1 (Plasmodium falciparum, UniProt Q02768). The format is biochemical. As to conditions: read-out: IC50, nM P. falciparum cytochrome bc1; P. falciparum mitochondria.
Chain of P. falciparum cytochrome bc1 (Q02768 whole entry): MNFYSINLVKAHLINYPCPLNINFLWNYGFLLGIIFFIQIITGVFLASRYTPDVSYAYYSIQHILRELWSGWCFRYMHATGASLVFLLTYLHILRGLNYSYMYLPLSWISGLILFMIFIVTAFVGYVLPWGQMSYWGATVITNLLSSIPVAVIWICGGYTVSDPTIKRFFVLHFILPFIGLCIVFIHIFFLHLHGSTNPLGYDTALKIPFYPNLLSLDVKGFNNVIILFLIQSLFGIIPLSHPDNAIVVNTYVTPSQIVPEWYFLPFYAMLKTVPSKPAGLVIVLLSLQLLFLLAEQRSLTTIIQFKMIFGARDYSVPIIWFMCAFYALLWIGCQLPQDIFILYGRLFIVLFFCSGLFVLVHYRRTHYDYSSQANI
In series [15] the test system is murine bone marrow derived hematopoietic progenitors (CFU-GM, BFUE, CFU-GEMM). In kind it is cell-based.
The test system of series [16] is P. falciparum clinical isolates. The series can be described thus: Ex vivo susceptibility of clinical field isolates, modified WHO microtest. The format is cell-based, Plasmodium falciparum. As to conditions: read-out: median EC50, Papua, Indonesia. The essentials:
as §1

The test system of series [17] is P. falciparum (NF54) gametocytes (Stage I-II). The series can be described thus: Inhibition of early stage gametocyte development. As to conditions: three days exposure of Stage I-II gametocytes. In kind it is cell-based.
Series [18] concerns 100 neurotransmitter receptors, peptide receptors, ion channels, reuptake sites, and enzymes.
For series [19], the system named is P. falciparum strain 3D7 oocyst formation. The series can be described thus: Standard membrane feeding assay. In kind it is in vivo.
The nature of series [20]: Pharmacokinetics in mice, intravenous and oral. In kind it is in vivo, mouse. As to conditions: 0.3 mg/kg oral in PEG400. The method, boiled down:
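Non-fasted male Swiss outbred mice were used. The IV dose was 0.1 mg/kg, formulated in mouse plasma and given via the tail vein. The oral dose was 0.3 mg/kg by gavage, as a solution in undiluted PEG400.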

The target in series [21] is hERG (human-Ether-a-go-go-Related Gene) channel (Homo sapiens, UniProt Q12809). In kind it is cell-based.
Chain of hERG (human-Ether-a-go-go-Related Gene) channel (Q12809 whole entry): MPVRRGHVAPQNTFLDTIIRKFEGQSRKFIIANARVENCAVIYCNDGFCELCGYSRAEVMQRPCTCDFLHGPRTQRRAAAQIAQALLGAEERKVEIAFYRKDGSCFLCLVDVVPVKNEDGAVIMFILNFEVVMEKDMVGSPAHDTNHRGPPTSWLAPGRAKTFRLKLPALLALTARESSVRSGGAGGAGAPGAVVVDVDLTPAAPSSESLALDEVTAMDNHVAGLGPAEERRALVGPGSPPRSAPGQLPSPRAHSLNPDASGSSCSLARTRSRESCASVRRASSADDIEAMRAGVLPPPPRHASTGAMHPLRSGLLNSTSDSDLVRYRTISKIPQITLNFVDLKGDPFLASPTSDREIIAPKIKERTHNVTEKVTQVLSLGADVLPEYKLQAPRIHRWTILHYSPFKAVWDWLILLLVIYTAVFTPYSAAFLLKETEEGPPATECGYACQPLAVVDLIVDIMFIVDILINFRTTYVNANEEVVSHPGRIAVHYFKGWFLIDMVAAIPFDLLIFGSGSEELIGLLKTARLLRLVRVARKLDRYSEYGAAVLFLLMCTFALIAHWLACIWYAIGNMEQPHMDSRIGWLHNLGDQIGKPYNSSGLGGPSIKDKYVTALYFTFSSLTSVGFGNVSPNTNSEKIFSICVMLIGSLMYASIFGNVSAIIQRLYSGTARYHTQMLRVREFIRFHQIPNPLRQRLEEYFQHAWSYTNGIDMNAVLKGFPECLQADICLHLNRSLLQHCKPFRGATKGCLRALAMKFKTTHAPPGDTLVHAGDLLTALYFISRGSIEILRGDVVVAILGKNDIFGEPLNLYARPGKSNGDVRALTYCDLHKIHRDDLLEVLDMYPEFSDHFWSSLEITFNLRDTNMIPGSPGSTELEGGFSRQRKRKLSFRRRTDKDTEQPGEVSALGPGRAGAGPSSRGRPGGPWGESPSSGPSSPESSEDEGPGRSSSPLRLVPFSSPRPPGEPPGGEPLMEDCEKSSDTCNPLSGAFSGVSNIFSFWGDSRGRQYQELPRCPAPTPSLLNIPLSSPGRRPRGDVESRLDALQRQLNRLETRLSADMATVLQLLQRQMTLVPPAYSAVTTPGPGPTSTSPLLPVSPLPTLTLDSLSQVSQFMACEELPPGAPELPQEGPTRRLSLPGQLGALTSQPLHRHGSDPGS
Series [22] deals with late stage IV - V P. falciparum gametocytes. The series can be described thus: Late stage gametocyte viability, high content imaging. In kind it is cell-based. As to conditions: read-out: IC50 stage IV-V gametocyte viability.
In series [23] the test system is human foreskin fibroblasts (HFF). The format is cell-based.
For series [24], the system named is transgenic P. falciparum clone D10yDHOD. The series can be described thus: Susceptibility of transgenic clone expressing yeast DHOD. The format is cell-based, Plasmodium falciparum.
Series [25] concerns P. falciparum strains (D6, 3D7, Dd2, W2, recent isolates from SE Asia, TM90-C2B). In kind it is cell-based, Plasmodium falciparum. As to conditions: atovaquone-resistant clinical isolate TM90-C2B.
Series [26] relates to P. berghei oocysts in Anopheles stephensi. The series can be described thus: In vivo transmission blocking, mosquitoes fed on treated infected mice. As to conditions: for inhibition at 10 mg/kg: read-out: inhibition of oocyst production. The method, boiled down: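 Mice at about 3% P. berghei parasitemia received a single oral dose of test compound (0.1–10 mg/kg) or vehicle. Female Anopheles stephensi fed on the mice 1 h after treatment. Midguts were dissected on day 10 post infection and examined for oocysts. Dihydroartemisinin and primaquine (10 mg/kg) were positive controls.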

The subject of series [27] is exoerythrocytic stages of P. berghei. The series can be described thus: In vitro liver stage assay, luciferase sporozoites on HEPG2 hepatoma cells. In kind it is cell-based. As to conditions: read-out: EC50, luciferase expression, 44 h post infection. The essentials: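 Luciferase-expressing P. berghei sporozoites were added to HepG2 hepatoma monolayers and allowed to infect for 1 h. A dilution series of the test compound was then added and plates were incubated at 37 °C. Luciferase was read 44 h post infection. EC50 came from a nonlinear logistic dose-response fit.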

The subject of series [28] is 5-strain Ames bacterial assay. In kind it is cell-based.
Series [29] has as its system P. berghei (luciferase) sporozoite infections of BALB/c mice. The series can be described thus: In vivo liver stage, sporozoite infection with bioluminescence imaging. As to conditions: per os one hour post infection. The method, boiled down:
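BALB/c mice (5 per group) were infected with luciferase-expressing P. berghei sporozoites. One hour later they received a single dose of test compound by gavage; untreated mice served as controls. For bioluminescence imaging at 44 h and on days 6 and 13, mice were injected with D-luciferin and anesthetized, tracking liver and blood stages.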

Series [30] has as its system P. falciparum strains (D6, Dd2, TM90-C2B, V1/S). The series can be described thus: In vitro isobolar testing with proguanil, fixed combination ratios. In kind it is cell-based. As to conditions: isobolar testing against 4 strains.
The nature of series [31]: Aqueous solubility, kinetic and thermodynamic methods. The format is physicochemical. The method, boiled down: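 Kinetic method: DMSO stock diluted into various media. Thermodynamic method: equilibrium solubility with physiologically relevant media and incubation time.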
In series [32] the test system is P. falciparum strain 3D7 oocyst formation. As to conditions: comparable SMFA; cited from earlier work.

Like-named read-outs stand apart in the source and are kept apart here. Some results are limits rather than exact numbers.

With `O=C1C(O)=C([C@H]2CC[C@H](c3ccc(Cl)cc3)CC2)C(=O)c2ccccc21` [Atovaquone, reference compound], the 50% inhibitory concentration (IC50) (usually the concentration needed to halve the response being measured) in series [1] is 460 nM; in [2] (Plasmodium berghei, 24 h), 67 nM. The ED90 in series [3] amounted to 0.04 mg/kg/day.
For the compound `Cc1[nH]c2ccccc2c(=O)c1-c1ccc(Oc2ccc(OC(F)(F)F)cc2)cc1` [ELQ-271], in series [1] (read-out: IC50 human cytochrome bc1, enzyme derived from HEK cells), the IC50 was 1990 nM.
As to `COc1cc2[nH]c(C)c(-c3ccc(Oc4ccc(OC(F)(F)F)cc4)cc3)c(=O)c2cc1Cl` [ELQ-300], the “dose that reduced parasitemia by 90% at day 7 (ED90)” value in series [4] (SCID mice, oral daily for four days, suspension formulation) is reported as 5.9 mg/kg/day. Moreover, in series [4] (SCID mouse model, blood), the “estimated exposure at the ED90 dose (AUCED90)” value is given as 1.1 μg·h/mL/day. Further, the “stability to metabolic degradation by cytochrome P450 enzymes” value in [5] was “highly stable”. The “reduction of oocyst burden in mosquito midguts” value in series [6] (10 nM) is 19.2%. Also, the “reduction of the total oocyst count relative to controls” value in series [6] (blood containing 100 nM) is recorded as 99.4%. Also, the oocyst formation entry in series [6] (blood containing 1 μM drug) is listed as “no oocysts formed”. Also, the “inhibition of the major cytochrome P450 enzymes” value in series [7] is on record as “did not inhibit”. The “curative blood stage dose” value in series [8] (Thompson or Peter's tests) amounted to 1 mg/kg. Moreover, the “fifty percent effective dose (ED50)” value in [8] (Thompson test, P. berghei, ICR mice) is recorded as 0.016 mg/kg/day. For the same compound, the IC50 is more than 100000 nM in series [9]; approximately 100 nM in series [10]; more than 10000 nM in [13]; 0.58 nM in series [14]; more than 10000 nM in series [15]; more than 11000 nM in series [21]. Further, the IC50 in series [22] (72 hr) was 71.9 nM; in series [23], more than 10000 nM; in series [1] (read-out: IC50, nM human cytochrome bc1, derived from HEK-293 cells), more than 10000 nM; in series [2] (first 24 h of development, GFP endpoint), 56 nM. Besides, in series [11] (10x EC50 concentration), the “time required to kill >99.9% of parasites” value is given as “≈ 100 h”. In [11] (exposure up to 120 hr), the speed of action result was “slow-acting”. Further, the EC50 – broadly, the concentration giving half of the maximal effect – in series [12] was 17.9 nM; in series [16], 14.9 nM; in series [27] it was 1.02 nM. For the same compound, the “lowest exposure preventing gametocyte development to Stage IV” value in [17] is not above 0.1 µM. In addition, in series [18], the “inhibition in screen of 100 targets” value is “did not observe any significant inhibition”. Moreover, the “concentration that completely blocked oocyst formation” value in [19] (one of two independent studies) is recorded as not below 10 nM. For the same compound, in series [19] (the other study, 10 nM), the “reduction in oocyst formation” value amounted to 95.9%. Also, in series [20], the Tmax entry is “approximately 7.5 h”. Further, the oral bioavailability entry in series [20] is on record as “approximately 100%”. Further, the “sensitivity of D10yDHOD transfectants” value in series [24] was “insensitive”. The “cross-resistance with atovaquone in TM90-C2B” value in series [25] worked out at 1.3 fold. In series [26] (single oral dose, feeding one hour after treatment), the “dose that completely prevented transmission (oocyst development)” value was not below 0.1 mg/kg. Also, the mutagenic potential result in series [28] is reported as “lacks mutagenic potential”. The “single dose that completely blocked infection” value in series [29] is not below 0.03 mg/kg. The interaction with proguanil result in series [30] is recorded as “strong pharmacological synergism”. Moreover, the aqueous solubility result in [31] is listed as “low aqueous solubility”. Besides, the “non-recrudescence dose relative to atovaquone” value in series [3] (P. yoelii murine model) is reported as 30 times lower. The same compound came in with an ED90 in [3] of 0.15 mg/kg/day. The same compound displayed an AUCED90 in [3] (mouse, in vivo) of 1.4 μg·h/mL/day. The “drug exposure (AUC0-24 h) in peripheral blood at the ED90” value in series [3] (mouse, in vivo, po) was found to be 1400 ng·h/mL.
As to `C[C@H]1Cc2c([nH]c3cc(Cl)c(F)cc23)[C@@]2(N1)C(=O)Nc1ccc(Cl)cc12` [NITD609], the “concentration required to completely inhibit oocyst formation” value in series [32] is 500 nM.
Regarding `C[C@H]1[C@@H](O)O[C@@H]2O[C@@]3(C)CC[C@H]4[C@H](C)CC[C@@H]1[C@@]24OO3` [dihydroartemisinin], the inhibition (usually the drop in the measured response relative to a control, in per cent) at 10 mg/kg in series [26] came to 63.7%.
For the compound `COc1cc(NC(C)CCCN)c2ncccc2c1` (stereo not shown) [primaquine], the inhibition at 10 mg/kg in [26] was 95.4%.
Take `COc1ccc(C[C@H](N)C(=O)N[C@H]2[C@@H](O)[C@H](n3cnc4c(N(C)C)ncnc43)O[C@@H]2CO)cc1` [puromycin, reference compound]: the IC50 in series [22] (Plasmodium falciparum, 72 h) was determined as 75.3 nM.
